According to ChEMBL document CHEMBL1914386, “Neopetrosiquinones A and B, sesquiterpene benzoquinones isolated from the deep-water sponge Neopetrosia cf. proxima” (Bioorg Med Chem, 2011):
Activity calls are given as the source filed them. No cut-off for these calls is given here.

Columns and labels:
[1] = biological target: TCF4/beta-catenin (Homo sapiens) (UniProt P35222+Q9NQB0); experiment: Inhibition of GST-tagged T cell factor4/[…] interaction assessed as reduction in alkaline phosphatase level; format: cell-based
Trypanosoma cruzi = experiment: Antitrypanosomal activity against Trypanosoma cruzi Tulahuen assessed as parasite growth after 10 days by nephelometry; format: functional; details: 240 h
PANC-1 = experiment: Cytotoxicity against human PANC1 cells after 48 hrs by MTT assay; format: functional, cell-based; details: PANC-1, 48 h
Procedure, shortened: (§1)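 Proliferation of human tumour lines obtained from ATCC: A549 lung adenocarcinoma (CCL-185), PANC-1 pancreatic (CRL-1469), AsPC-1 pancreatic (CRL-1682) and DLD-1 colorectal adenocarcinoma. The assay was run by a protocol described earlier.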

A549 = experiment: Cytotoxicity against human A549 cells after 48 hrs by MTT assay; format: functional, cell-based; details: A549, 48 h; procedure, shortened: as §1
ASPC1 = experiment: Cytotoxicity against human AsPC1 cells after 48 hrs by MTT assay; format: functional, cell-based; details: ASPC1, 48 h; procedure, shortened: as §1
DLD-1 = experiment: Cytotoxicity against human DLD1 cells after 48 hrs by MTT assay; format: functional, cell-based; details: DLD-1, 48 h; procedure, shortened: as §1
[2] = Cytotoxicity against human NCI-ADR-RES cells after 48 hrs by MTT assay; format: functional, cell-based

inhibition [1] | GI50 (Trypanosoma cruzi) | Compound | IC50 (PANC-1) | IC50 (A549) | IC50 (ASPC1) | IC50 (DLD-1) | IC50 [2]
inactive |  | C[C@@]12CCC(=O)c3coc(c31)C(=O)c1cc3c(cc12)C(=O)C=CC3=O |  |  |  |  | 
 | 700 nM | CC1(C)CCC[C@@]2(C)c3cc4c(cc3CC[C@H]12)C(=O)C=CC4=O [CYCLOZONARONE] |  |  |  |  | 
 |  | C[C@]1(CO)CCC[C@]2(C)c3cc4c(cc3C=C[C@@H]12)C(=O)C=CC4=O | 13.8 µM | > 15.5 µM | > 15.5 µM | 9.8 µM | > 15.5 µM
 |  | C[C@]1(C=O)CCC[C@]2(C)c3cc4c(cc3C(=O)C[C@@H]12)C(=O)C=CC4=O | 6.1 µM | > 14.8 µM | 6.1 µM | 3.7 µM | > 14.8 µM
